The values below come from ChEMBL document CHEMBL4038305, “Benzoxaborole Antimalarial Agents. Part 5. Lead Optimization of Novel Amide Pyrazinyloxy Benzoxaboroles and Identification of a Preclinical Candidate” (J Med Chem, 2017).

What is called IC50 is the concentration needed to halve the response being measured. The term Tmax denotes the time from dosing to the highest level.

Series [1] has as its system Plasmodium berghei. The series is described as follows: Antimalarial activity against Plasmodium berghei infected in Swiss Webster mouse assessed as mouse survival rate at 11 mg/kg administered once daily via oral gavage for 4 consecutive days beginning 1 hr after infection measured on day 10 post infection relative to control. In kind it is functional. The gist of the method: (§1)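 Mice given an intraperitoneal injection of P. berghei-infected erythrocytes taken from a previously infected animal. Oral dosing once daily for 4 consecutive days, starting 1 h after infection. Vehicle: polyethylene glycol 300/propylene glycol/water (weight ratio 55/25/20). Percent survival recorded daily from day 4 to day 20. Chloroquine 30 mg/kg and vehicle-only groups served as controls.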

Series [2] has as its system Plasmodium berghei. In words: Antimalarial activity against Plasmodium berghei infected in Swiss Webster mouse assessed as mouse survival rate at 11 mg/kg administered once daily via oral gavage for 4 consecutive days beginning 1 hr after infection measured on day 11 post infection relative to control. In kind it is functional. A digest of the protocol:
as §1

Series [3] deals with Plasmodium berghei. In words: Antimalarial activity against Plasmodium berghei infected in Swiss Webster mouse assessed as mouse survival rate at 3 mg/kg administered once daily via oral gavage for 4 consecutive days beginning 1 hr after infection measured on day 7 post infection relative to control. In kind it is functional. A digest of the protocol:
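P. berghei-infected erythrocytes taken from a previously infected mouse were injected intraperitoneally. Oral dosing, once daily for 4 consecutive days, began 1 h after infection, in polyethylene glycol 300/propylene glycol/water (55/25/20 by weight). Chloroquine at 30 mg/kg was the positive control, with a vehicle-only group. Percent survival was recorded daily from day 4 to day 20.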

In series [4] the test system is Plasmodium berghei. In words: Antimalarial activity against Plasmodium berghei infected in Swiss Webster mouse assessed as mouse survival rate at 1 mg/kg administered once daily via oral gavage for 4 consecutive days beginning 1 hr after infection measured on day 8 post infection relative to control. The series is classed as functional. A digest of the protocol: as §1

Series [5] concerns Plasmodium berghei. In words: Antimalarial activity against Plasmodium berghei infected in Swiss Webster mouse assessed as mouse survival rate at 0.3 mg/kg administered once daily via oral gavage for 4 consecutive days beginning 1 hr after infection measured on day 5 post infection relative to control. In kind it is functional. A digest of the protocol: as §1
For series [6], the system named is Rattus norvegicus. The series is described as follows: Genotoxicity in rat assessed as micronuclei in polychromatic erythrocyte cells in bone marrow at 500 to 2000 mg/kg administered via oral gavage measured after 24 to 48 hrs post dose by micronucleus assay. In kind it is toxicity, organism-based. Conditions: in vivo.
For series [7], the system named is Salmonella typhimurium. In words: Genotoxicity in Salmonella typhimurium TA98 assessed as number of revertants per plate at 50 ug/plate in absence of rat liver S9 fraction by Ames test (reference value: 14 +/- 6). The series is classed as toxicity. Conditions: salmonella enterica subsp. enterica serovar typhimurium. (In general: In the Ames test, an excess of revertant colonies over the control signals mutagenicity.)

The test system of series [8] is Plasmodium falciparum. In words: Antimalarial activity against Plasmodium falciparum K1 infected in human erythrocytes assessed as reduction in [3H]-hypoxanthine incorporation preincubated for 24 hrs followed by [3H]-hypoxanthine addition measured after 24 hrs by scintillation counting method. In kind it is functional, cell-based.
Another series has as its system Escherichia coli. The series is described as follows: Genotoxicity in Escherichia coli WP2uvrA assessed as number of revertants per plate at 50 ug/plate in presence of rat liver S9 fraction by Ames test (reference value: 42 +/- 6). The series is classed as toxicity.
Series [9] deals with Salmonella typhimurium. The series is described as follows: Genotoxicity in Salmonella typhimurium TA1537 assessed as number of revertants per plate at 1500 ug/plate in absence of rat liver S9 fraction by Ames test (reference value: 19 +/- 9). The series is classed as toxicity. Conditions: salmonella enterica subsp. enterica serovar typhimurium.
The subject of the next series is Lymphocyte. In words: Genotoxicity in human lymphocytes assessed as increase in frequency of micronucleated cells at 160 ug/mL after 28 hrs in absence of rat liver S9 fraction by micronucleus assay (reference value: 0.74%). The series is classed as toxicity, cell-based.
The subject of series [10] is Plasmodium falciparum. The series is described as follows: Antimalarial activity against intraerythrocytic stage of Plasmodium falciparum assessed as parasite reduction ratio at 10 times IC50 preincubated for 24 hrs followed by [3H]-hypoxanthine addition measured after 24 hrs by scintillation counting method. In kind it is functional. A digest of the protocol: (§2)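 In vitro P. falciparum parasite reduction ratio assay run at 10×, 30× and 100× IC50. Derived parameters: lag phase (time to maximal killing), PRR (parasites killed per life cycle) and PCT99.9% (time to clear 99.9% of the initial parasite population).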

For series [11], the system named is Salmonella typhimurium. In words: Genotoxicity in Salmonella typhimurium TA1537 assessed as number of revertants per plate at 5000 ug/plate in presence of rat liver S9 fraction by Ames test (reference value: 11 +/- 4). The series is classed as toxicity. Conditions: salmonella enterica subsp. enterica serovar typhimurium.
In series [12] the test system is Salmonella typhimurium. In words: Genotoxicity in Salmonella typhimurium TA100 assessed as number of revertants per plate at 150 ug/plate in absence of rat liver S9 fraction by Ames test (reference value: 154 +/- 9). In kind it is toxicity. Conditions: salmonella enterica subsp. enterica serovar typhimurium.
For series [13], the system named is Salmonella typhimurium. In words: Genotoxicity in Salmonella typhimurium TA98 assessed as number of revertants per plate at 5 ug/plate in presence of rat liver S9 fraction by Ames test (reference value: 19 +/- 8). In kind it is toxicity. Conditions: salmonella enterica subsp. enterica serovar typhimurium.
Series [14] relates to Plasmodium falciparum. The series is described as follows: Antimalarial activity against intraerythrocytic stage of Plasmodium falciparum assessed as time required to clear 99.9% of initial parasite population at 10 times IC50 preincubated for 24 hrs followed by [3H]-hypoxanthine addition measured after 24 hrs by scintillation counting method. In kind it is functional. The gist of the method:
as §2

The nature of series [15]: Tmax in Beagle dog plasma at 5 mg/kg, po via gavage by HPLC/MS analysis. The series is classed as ADME, organism-based, Canis lupus familiaris.
The subject of series [16] is Salmonella typhimurium. The series is described as follows: Genotoxicity in Salmonella typhimurium TA1535 assessed as number of revertants per plate at 150 ug/plate in presence of rat liver S9 fraction by Ames test (reference value: 10). Conditions: salmonella enterica subsp. enterica serovar typhimurium. The series is classed as toxicity.
The test system of series [17] is Salmonella typhimurium. In words: Genotoxicity in Salmonella typhimurium TA100 assessed as number of revertants per plate at 50 ug/plate in absence of rat liver S9 fraction by Ames test (reference value: 154 +/- 9). The series is classed as toxicity. Conditions: salmonella enterica subsp. enterica serovar typhimurium.
For series [18], the system named is Salmonella typhimurium. The series is described as follows: Genotoxicity in Salmonella typhimurium TA1537 assessed as number of revertants per plate at 15 ug/plate in presence of rat liver S9 fraction by Ames test (reference value: 11 +/- 4). The series is classed as toxicity. Conditions: salmonella enterica subsp. enterica serovar typhimurium.
The nature of series [19]: Terminal half life in Beagle dog at 5 mg/kg, iv by HPLC/MS analysis. In kind it is ADME, organism-based, Canis lupus familiaris. Conditions: in vivo, read-out: beta t1/2 (converted). A digest of the protocol: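 Female CD-1 mice, male SD rats or beagle dogs given 5 mg/kg by iv injection or oral gavage. Formulation was PEG300/propylene glycol/water 55/25/20, pH 6. Blood samples analysed by HPLC–MS/MS; parameters include AUC0-inf extrapolated to infinity and terminal half-life.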

Series [20] relates to Rattus norvegicus. The series is described as follows: Genotoxicity in rat assessed as change in polychromatic erythrocytes in bone marrow at 500 mg/kg administered via oral gavage measured after 24 hrs post dose by micronucleus assay relative to control. Conditions: in vivo. In kind it is toxicity, organism-based.
Series [21] concerns Salmonella typhimurium. The series is described as follows: Genotoxicity in Salmonella typhimurium TA1537 assessed as number of revertants per plate at 15 ug/plate in absence of rat liver S9 fraction by Ames test (reference value: 19 +/- 9). Conditions: salmonella enterica subsp. enterica serovar typhimurium. The series is classed as toxicity.
The test system of series [22] is Rattus norvegicus. In words: Genotoxicity in rat assessed as micronucleated polychromatic erythrocytes in bone marrow at 500 mg/kg administered via oral gavage measured after 24 hrs post dose by micronucleus assay (reference value: 0.07 +/- 0.05%). Conditions: in vivo. The series is classed as toxicity, organism-based.
Series [23] deals with Salmonella typhimurium. The series is described as follows: Genotoxicity in Salmonella typhimurium TA1535 assessed as number of revertants per plate at 50 ug/plate in presence of rat liver S9 fraction by Ames test (reference value: 10). The series is classed as toxicity. Conditions: salmonella enterica subsp. enterica serovar typhimurium.
The subject of series [24] is Salmonella typhimurium. In words: Genotoxicity in Salmonella typhimurium TA1537 assessed as number of revertants per plate at 5 ug/plate in absence of rat liver S9 fraction by Ames test (reference value: 19 +/- 9). In kind it is toxicity. Conditions: salmonella enterica subsp. enterica serovar typhimurium.
In series [25] the test system is Salmonella typhimurium. In words: Genotoxicity in Salmonella typhimurium TA1537 assessed as number of revertants per plate at 50 ug/plate in absence of rat liver S9 fraction by Ames test (reference value: 19 +/- 9). In kind it is toxicity. Conditions: salmonella enterica subsp. enterica serovar typhimurium.

`Cc1c(Oc2cnc(C(=O)N3CC(O)(C(C)C)C3)cn2)ccc2c1B(O)OC2`: the survival at 11 mg/kg in the series with Plasmodium berghei [1] and in the series on Plasmodium berghei [2] was 20% throughout.

With `Cc1c(Oc2cnc(C(=O)NC(C)CO)cn2)ccc2c1B(O)OC2` (configuration not stated), the survival at 3 mg/kg in the series with Plasmodium berghei [3] stood at 60%. Besides, in the series with Plasmodium berghei [4], the survival at 1 mg/kg is 0%. For the same compound, the survival at 0.3 mg/kg in the series with Plasmodium berghei [5] amounted to 20%.

As for `Cc1c(Oc2cnc(C(=O)NCCO)cn2)ccc2c1B(O)OC2`, in the series with Rattus norvegicus [6], the Activity result is “Non-Toxic”.

As to `Cc1c(Oc2cnc(C(=O)N3CC(C)(O)C3)cn2)ccc2c1B(O)OC2`, the Activity in the series with Salmonella typhimurium [7] was 14; in the series with Escherichia coli, 44; with Salmonella typhimurium [9], 10; with Lymphocyte, 0.89%; in the series with Salmonella typhimurium [11] it was 9; in the series with Salmonella typhimurium [12] it was 148. The Activity with Salmonella typhimurium [13] is reported as 15; with Salmonella typhimurium [16] it was 15; in the series with Salmonella typhimurium [17], 132; in the series with Salmonella typhimurium [18] it was 9; with Rattus norvegicus [20] it was -4%; in the series on Salmonella typhimurium [21], 10. Also, the Activity came to 0.03% with Rattus norvegicus [22], 11 in the series with Salmonella typhimurium [23], 15 with Salmonella typhimurium [24] and 12 in the series on Salmonella typhimurium [25]. For the same compound, the IC50 in the series with Plasmodium falciparum [8] was found to be 62 nM. In the series on Plasmodium falciparum [10], the “log(ratio)” value worked out at 4.1. The T99.9% in the series with Plasmodium falciparum [14] worked out at 36 h. Moreover, the Tmax in [15] worked out at 1.2 h. Further, the half-life in series [19] was 6.9 h.
